Activity calls are given as the source filed them. Where a SMILES comes first, the peptide text is derived from it. The star is where a group is joined. Cbz = O=C(OCc1ccccc1)*
What was measured:
[1] = Modulation of mitochondria-endoplasmic reticulum contacts in human HCT-116 cells expressing MERLIN by BRET assay; type: functional, cell-based
Summary of the method: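 MERLIN-HCT116 BRET biosensor cells (RLuc8 donor, mVenus acceptor) seeded at 4500/well for 24 h, then treated with compound overnight. Coelenterazine h 5 μM added for 8 min in the dark, read at RT. BRET = acceptor/donor emission minus RLuc8-only background, with DMSO, RLuc8 and RLuc8-mVenus controls; plates kept if Z'>0.7.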

HCT-116 [2] = assay: Cytotoxicity against human HCT-116 cells assessed as cell viability at 1 uM incubated for 24 hrs by MTT assay; type: toxicity, cell-based; conditions: hct-116, 24 h
Summary of the method: (§1)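 HCT116 cells grown in phenol red-free McCoy's 5A with 10% FBS and 1% penicillin/streptomycin. Exposed 24 h to compound at 1, 5 or 10 μM. Viability measured by MTT reduction to formazan read by absorbance, expressed as percent of untreated controls. Safety threshold >80% viability. Mean ± SEM of three independent experiments.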

HCT-116 [3] = assay: Induction of extracellular NBD-labeled cholesterol uptake in human HCT-116 cells at 1 uM incubated for 24 hrs followed by NBD-labeled cholesterol addition measured after 1 to 3 hrs by fluorescence based assay; type: functional, cell-based; conditions: time 25-27 hrs
Summary of the method: (§2)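 HCT116 cells seeded 24 h at 37 °C, 5% CO2, then treated with compound for 24 h. NBD-cholesterol added for 1 and 3 h. Cells washed three times with PBS, fluorescence read at 469/537 nm, compared with untreated cells. Mean ± SEM of three independent experiments.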

HCT-116 [4] = assay: Cytotoxicity against human HCT-116 cells assessed as cell viability at 5 uM incubated for 24 hrs by MTT assay; type: toxicity, cell-based; conditions: hct-116, 24 h; summary of the method: as §1
HCT-116 [5] = assay: Induction of extracellular NBD-labeled cholesterol uptake in human HCT-116 cells at 5 uM incubated for 24 hrs followed by NBD-labeled cholesterol addition measured after 3 hrs by fluorescence based assay; type: functional, cell-based; conditions: time 27.0 hrs; summary of the method: as §2
Lymphoblastoid cell [6] = assay: Induction of extracellular NBD-labeled cholesterol uptake in patient-derived Sporadic ALS lymphoblastoid cells at 5 uM incubated for 24 hrs followed by NBD-labeled cholesterol addition measured after 1 hr by fluorescence based assay; type: functional; conditions: Homo sapiens, time 25.0 hrs
Lymphoblastoid cell [7] = assay: Induction of extracellular NBD-labeled cholesterol uptake in patient-derived C9orf72-mutated familial ALS lymphoblastoid cells at 5 uM incubated for 24 hrs followed by NBD-labeled cholesterol addition measured after 1 hr by fluorescence based assay; type: functional; conditions: Homo sapiens, time 25.0 hrs
Lymphoblastoid cell [8] = assay: Induction of extracellular NBD-labeled cholesterol uptake in patient-derived SOD1 ALS lymphoblastoid cells at 5 uM incubated for 24 hrs followed by NBD-labeled cholesterol addition measured after 1 hr by fluorescence based assay; type: functional; conditions: Homo sapiens, time 25.0 hrs
Lymphoblastoid cell [9] = assay: Induction of cholesteryl ester formation in patient-derived lymphoblastoid cells at 5 uM incubated for 24 hrs by Amplex assay; type: functional, cell-based; conditions: Homo sapiens
Summary of the method: (§3)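 Control and sporadic ALS lymphoblastoid cells treated 24 h with compound at 5 μM or vehicle. Lipids extracted from equal cell amounts with chloroform:methanol 2:1 (v/v). Organic phase dried, resuspended in assay buffer, and cholesteryl esters quantified with the Amplex cholesterol kit. Individual values reported.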

Lymphoblastoid cell [10] = assay: Induction of lipid droplet formation in patient-derived lymphoblastoid cells at 5 uM incubated for 24 hrs by LipidTOX Green/DAPI staining based analysis; type: functional; conditions: Homo sapiens
Summary of the method: (§4)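 Control and sporadic ALS lymphoblastoid cells treated 24 h with compound at 5 μM or vehicle, fixed in 4% PFA, washed in PBS. Lipid droplets stained 2 h with LipidTOX Green, nuclei with DAPI. Confocal imaging and image-based quantification of >100 cells per condition; mean ± SEM.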

Lymphoblastoid cell [11] = assay: Induction of cholesteryl ester formation in patient-derived Sporadic ALS lymphoblastoid cells at 5 uM incubated for 24 hrs by Amplex assay; type: functional, cell-based; conditions: Homo sapiens; summary of the method: as §3
Lymphoblastoid cell [12] = assay: Induction of lipid droplet formation in patient-derived Sporadic ALS lymphoblastoid cells at 5 uM incubated for 24 hrs by LipidTOX Green/DAPI staining based analysis; type: functional; conditions: Homo sapiens; summary of the method: as §4
Lymphoblastoid cell [13] = assay: Induction of extracellular NBD-labeled cholesterol uptake in patient-derived Sporadic ALS lymphoblastoid cells at 5 uM incubated for 24 hrs followed by NBD-labeled cholesterol addition measured after 1 hr in presence of SSO by fluorescence based assay; type: functional; conditions: Homo sapiens, time 25.0 hrs
Summary of the method: (§5)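 Lymphoblastoid lines from controls (C100, C112) and sporadic ALS patients (E2, E4) treated 24 h with compound at 5 μM. BLT1, SSO or EZE (10 μM) added 15 min before NBD-cholesterol, which was left for 1 h. Cells washed three times with PBS, fluorescence read at 469/537 nm. Run in triplicate; mean ± SEM.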

Lymphoblastoid cell [14] = assay: Induction of extracellular NBD-labeled cholesterol uptake in patient-derived Sporadic ALS lymphoblastoid cells at 5 uM incubated for 24 hrs followed by NBD-labeled cholesterol addition measured after 1 hr in presence of EZE by fluorescence based assay; type: functional; conditions: Homo sapiens, time 25.0 hrs; summary of the method: as §5
Lymphoblastoid cell [15] = assay: Induction of extracellular NBD-labeled cholesterol uptake in patient-derived Sporadic ALS lymphoblastoid cells at 5 uM incubated for 24 hrs followed by NBD-labeled cholesterol addition measured after 1 hr in presence of […] by fluorescence based assay; type: functional; conditions: Homo sapiens, time 25.0 hrs; summary of the method: as §5
Lymphoblastoid cell [16] = assay: Induction of extracellular NBD-labeled cholesterol uptake in patient-derived lymphoblastoid cells at 5 uM incubated for 24 hrs followed by NBD-labeled cholesterol addition measured after 1 hr in presence of SSO by fluorescence based assay; type: functional; conditions: Homo sapiens, time 25.0 hrs
Lymphoblastoid cell [17] = assay: Induction of extracellular NBD-labeled cholesterol uptake in patient-derived lymphoblastoid cells at 5 uM incubated for 24 hrs followed by NBD-labeled cholesterol addition measured after 1 hr in presence of EZE by fluorescence based assay; type: functional; conditions: Homo sapiens, time 25.0 hrs
Lymphoblastoid cell [18] = assay: Induction of extracellular NBD-labeled cholesterol uptake in patient-derived lymphoblastoid cells at 5 uM incubated for 24 hrs followed by NBD-labeled cholesterol addition measured after 1 hr in presence of […] by fluorescence based assay; type: functional; conditions: Homo sapiens, time 25.0 hrs
Lymphoblastoid cell [19] = assay: Improvement in spare respiratory capacity in patient-derived Sporadic ALS lymphoblastoid cells at 5 uM incubated for 24 hrs by Seahorse XF analysis; type: functional, cell-based; conditions: Homo sapiens
Summary of the method: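 Control and sALS lymphoblasts plated at 200,000 cells/well on poly-L-lysine and cultured 24 h ± compound (5 μM). Then moved to bicarbonate-free DMEM with 2 mM glutamine, 5 mM glucose, 2% FBS, 1 mM pyruvate and 5 mM HEPES pH 7.4, 1 h without CO2. Seahorse Mito Stress OCR: basal, oligomycin 1 μM, FCCP 3 μM, antimycin/rotenone 2.5 μM each. Four replicates, mean ± SEM.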

Lymphoblastoid cell [20] = assay: Modulation of mitochondria-endoplasmic reticulum contacts in patient-derived Sporadic ALS lymphoblastoid cells at 5 uM incubated for 24 hrs by Seahorse XF analysis; type: functional, cell-based; conditions: Homo sapiens
HCT-116 [21] = assay: Modulation of mitochondria-endoplasmic reticulum contacts in human HCT-116 cells at 25 uM incubated for 1 hr by TEM analysis; type: functional, cell-based
Lymphoblastoid cell [22] = assay: Induction of lipid droplet formation in patient-derived Sporadic ALS lymphoblastoid cells at 5 uM incubated for 24 hrs by TEM analysis; type: functional, cell-based; conditions: Homo sapiens
Summary of the method: (§6)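 Control and sporadic ALS lymphoblasts with or without compound (5 μM, 24 h) were fixed 4 h at 4 °C in 4% paraformaldehyde/2.5% glutaraldehyde in 0.1 M phosphate pH 7.3. Postfixed in osmium tetroxide/potassium ferrocyanide, acetone-dehydrated, Spurr-embedded. 60 nm sections stained with lead citrate and imaged by TEM at 80 kV.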

Lymphoblastoid cell [23] = assay: Restoration of mitochondrial cristae structure in patient-derived Sporadic ALS lymphoblastoid cells at 5 uM incubated for 24 hrs by TEM analysis; type: functional, cell-based; conditions: Homo sapiens; summary of the method: as §6
[24] = Permeability of compound incubated for 2.5 hrs by PAMPA; type: ADME
Summary of the method: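 PAMPA-BBB: compounds in PBS/EtOH 70:30, pH 7.4, placed in a donor plate over a filter coated with porcine brain lipid in dodecane (20 mg/mL), with phosphate-buffer acceptor. Incubated 2 h 30 min at RT. Acceptor concentration read by absorbance at 2–5 wavelengths, three wells, two runs (mean ± SD). Ten reference drugs; CNS+ if Pe >4.4 × 10–6 cm s–1.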

| EC50 [1] [µM] | permeability [24] | Compound | Activity (HCT-116 [2]) | Activity (HCT-116 [3]) | other results |
| --- | --- | --- | --- | --- | --- |
| 21.7 |  | O=C(Nc1ccc([N+](=O)[O-])cc1)c1cccc2ccccc12 |  |  |  |
| 5.64 |  | O=C(Nc1ccc([N+](=O)[O-])cc1F)c1cc(Cl)ccc1O | Non-toxic | inactive |  |
| 13.7 |  | CC(C)C[C@@H](C=O)NC(=O)[C@H](CC(C)C)NC(=O)[C@H](CC(C)C)NC(=O)OCc1ccccc1 [MG-132] (Cbz-Leu-Leu-Leu-aldehyde) |  |  |  |
|  | Permeable | O=C(Nc1ccccc1)c1cc(Cl)ccc1O | Non-toxic | inactive | Activity (HCT-116 [4]): Non-toxic; Activity (HCT-116 [5]): Active; Activity (Lymphoblastoid cell [6]): Active; Activity (Lymphoblastoid cell [7]): Active; Activity (Lymphoblastoid cell [8]): inactive; Activity (Lymphoblastoid cell [9]): Active; Activity (Lymphoblastoid cell [10]): Active; Activity (Lymphoblastoid cell [11]): Active; Activity (Lymphoblastoid cell [12]): Active; Activity (Lymphoblastoid cell [13]): Active; Activity (Lymphoblastoid cell [14]): Active; Activity (Lymphoblastoid cell [15]): Not active; The Result Suggests That Cell Surface Hdl Scavenger Receptor B, Type 1 (Sr-B1) May Be Involved In Mechanism Of Action; Activity (Lymphoblastoid cell [16]): Active; Activity (Lymphoblastoid cell [17]): Active; Activity (Lymphoblastoid cell [18]): Not active; The Result Suggests That Cell Surface Hdl Scavenger Receptor B, Type 1 (Sr-B1) May Be Involved In Mechanism Of Action; Activity (Lymphoblastoid cell [19]): Active; Activity (Lymphoblastoid cell [20]): Active; Activity (HCT-116 [21]): Active; Activity (Lymphoblastoid cell [22]): Active; Activity (Lymphoblastoid cell [23]): Active |
| 20.2 |  | O=C(Nc1ccc(F)cc1)c1cc(Cl)ccc1O |  |  |  |
| 2.44 | Permeable | O=C(Nc1ccc([N+](=O)[O-])cc1)c1cc(Cl)ccc1O |  | inactive |  |
| 9.7 | Permeable | N#Cc1ccc(NC(=O)c2cc(Cl)ccc2O)cc1 | Non-toxic | inactive | Activity (HCT-116 [4]): Non-toxic |
| 8.32 | Permeable | O=C(Nc1cccc([N+](=O)[O-])c1)c1cc(Cl)ccc1O | Non-toxic | inactive | Activity (HCT-116 [4]): Non-toxic |
| 10.2 |  | CNC(=O)c1ccc(NC(=O)c2cc(Cl)ccc2O)cc1 |  |  |  |
| 3.34 |  | O=C(Nc1ccc([N+](=O)[O-])cc1Cl)c1cccc2ccccc12 |  |  |  |
| 5.68 |  | O=C(Nc1ccc([N+](=O)[O-])cc1Cl)c1cc(Cl)ccc1O [NICLOSAMIDE] | Non-toxic | inactive |  |

Reference: ChEMBL document CHEMBL6096700, “Modulation of Mitochondria-Endoplasmic Reticulum Contacts (MERCs) by Small Molecules as a New Strategy for Restoring Lipid Metabolism in an Amyotrophic Lateral Sclerosis Model” (J Med Chem, 2025)
